Screening data from PubChem.
The list is not random: actives were taken first. Their share in the collection is about 2%.
Lipid droplet – hepatic lipid droplet formation modulation; AML12 mouse hepatocytes, oleate lipid droplets, BODIPY imaging; 240,000 tested, 0.4% active; inhibition, % at 6.5 µM; AID 1656;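 active = lipid droplet intensity inhibited by at least 50%, with more than 500 cells counted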
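Assay system: AML12 mouse liver cells | Compound dosing: One dose, 6.5 µM compound | Read-out basis: Droplet intensity reduction, % inhibition | Measured by: Fluorescence imaging, 20x objective, two fields per well | Schedule: Overnight treatment with compound plus oleate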
TAG inh – triacylglycerol accumulation inhibition; 230,000 tested, 0.66% active; inhibition, % at 12.5 µM; H9c2 cells, Nile Red lipid (TAG) fluorescence; cells loaded with 200 µM oleic acid; AID 651582;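 active = pattern-corrected inhibition of lipid staining of at least 50% with the nuclear-stain viability signal not falling by more than 50%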;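 also: 0% = DMSO wells and 100% = triacsin C control wells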
Arr AP2 block – inhibitors of human beta-arrestin and AP2 interaction. FITC-arrestin peptide / GST-AP2 beads, flow cytometry; AP2 beta2 appendage carries R879A mutation. inhibition, % at 10 µM. 340,000 tested, 0.31% active. AID 504490;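 active = inhibition above a set limit, near 3 SD of compounds lacking own fluorescence, cut at about 54% in these data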;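 also: plate controls were DMSO wells for no effect and 5 µM unlabelled arrestin peptide for full effect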
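System: GST-AP2 R879A glutathione beads | Also added: FITC-arrestin peptide, 50 nM | Times: 12 min plus 1 h, RT | Signal: Bead flow cytometry, FITC channel | Buffer or medium: PBS with 0.05% Tween 20 and 0.1% BSA | Read-out basis: Percent drop in bead-associated FITC signal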
NTR1 agonist – agonists of human neurotensin receptor NTR1; P30989; NTR1-U2OS beta-arrestin-GFP spot imaging, agonist mode; activation, % at 20 µM; 330,000 tested, 0.17% active; AID 493036;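 active = activation at or above 40% of the spot to cytoplasm intensity ratio, with at least 20 cells analyzed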;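 also: 0% = DMSO without peptide and 100% = 100 nM NTR1 peptide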
B2AR ag – human beta-2 adrenergic receptor agonism by FAP. Am2.2-beta2AR cells, FAP receptor internalization, flow cytometry. AID 504454. P07550. response, % (concentration not given with the values). 340,000 tested, 0.43% active;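 active = response above a set limit, near 3 SD of response in nonfluorescent compounds, cut at about 42% in these data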
GRK2 aptamer HTS – human GRK2 inhibition via aptamer displacement; 330,000 tested, 0.59% active; bead flow cytometry, FAM-aptamer displacement from GRK2; P25098; inhibition of aptamer binding, % at 10 µM;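 active = inhibition of aptamer binding above 40%, roughly 3 SD of noise, on plates passing a quality check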;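 also: median bead fluorescence of bound FAM aptamer so fluorescent compounds give negative values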
Target sequence (P25098 whole entry, looked up): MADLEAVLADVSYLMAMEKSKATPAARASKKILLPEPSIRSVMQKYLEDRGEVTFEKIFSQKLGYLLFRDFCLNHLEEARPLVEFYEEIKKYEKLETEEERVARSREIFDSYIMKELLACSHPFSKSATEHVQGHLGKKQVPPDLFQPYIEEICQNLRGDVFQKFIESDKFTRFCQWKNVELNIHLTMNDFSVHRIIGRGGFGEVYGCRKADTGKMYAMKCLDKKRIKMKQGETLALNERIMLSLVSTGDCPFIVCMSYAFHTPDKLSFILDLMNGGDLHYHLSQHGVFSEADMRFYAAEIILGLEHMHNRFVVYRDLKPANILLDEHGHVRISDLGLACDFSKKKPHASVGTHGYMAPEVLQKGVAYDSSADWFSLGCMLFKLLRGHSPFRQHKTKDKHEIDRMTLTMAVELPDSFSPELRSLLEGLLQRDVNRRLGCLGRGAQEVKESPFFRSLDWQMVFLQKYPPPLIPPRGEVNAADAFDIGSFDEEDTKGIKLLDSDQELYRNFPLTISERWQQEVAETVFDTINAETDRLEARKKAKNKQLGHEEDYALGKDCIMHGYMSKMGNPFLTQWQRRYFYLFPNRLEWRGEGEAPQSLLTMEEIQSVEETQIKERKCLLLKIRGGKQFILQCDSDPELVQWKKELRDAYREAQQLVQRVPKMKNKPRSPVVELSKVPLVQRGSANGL
GRK2 CP1 – confirmation of human GRK2 inhibitors displacing RNA aptamer; aptamer displacement, % at 10 µM; bead-bound GRK2, FAM-aptamer displacement, flow cytometry; shares compounds with GRK2 aptamer HTS; 2,000 tested, 4% active;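 active = aptamer displacement above 40%, near three times the noise of non-fluorescent compounds, on plates passing quality checks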;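 also: negative values mostly reflect intrinsic compound fluorescence rather than true enhancement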
Aptamer quench SP – aptamer fluorescence quenching in GRK2 counter-screen; shares compounds with GRK2 aptamer HTS; Carboxyfluorescein RNA aptamer on beads, flow cytometry quenching; stronger effect = lower value; fluorescence response (% of DMSO), % at 10 µM; 2,000 tested, under 10 active; AID 504580;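 active = compounds that quench the bead-bound fluorescent RNA probe, cutting fluorescence to under half of the solvent control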;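 also: counterscreen run without GRK2 so only probe quenching by compound is measured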
GRK2 CP2 – human GRK2 inhibition confirmation, cherry pick 2 | inhibition of aptamer binding, % at 10 µM | 360 tested, under 10 active | bead-bound GRK2, FAM-aptamer displacement, flow cytometry | shares compounds with GRK2 aptamer HTS;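 active = inhibition of aptamer binding above 40%, about triple the noise seen with nonglowing compounds, on plates passing quality control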;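 also: negative values mostly come from compounds that fluoresce themselves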
FAM quench CP2 – aptamer fluorescence quenching in GRK2 counter-screen; shares compounds with GRK2 aptamer HTS; carboxyfluorescein RNA aptamer beads, flow cytometry quenching; stronger effect = lower value; fluorescence response vs DMSO, % at 10 µM; 360 tested, under 10 active; AID 588494;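 active = response vs DMSO under 50%, meaning signal dropped by over half, treated as fluorescence quencher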;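 also: labelled aptamer on streptavidin beads without GRK2 as a quench counter-screen; 100% = bead fluorescence of DMSO wells and lower means quenching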
An asterisk follows results filed as active; . = no result given.

SMILES	Lipid droplet	TAG inh	Arr AP2 block	NTR1 agonist	B2AR ag	GRK2 aptamer HTS	GRK2 CP1	Aptamer quench SP	others
COc1ccc(C2=NO[C@@H]3C(=O)N(c4ccc5c(c4)OCCO5)C(=O)[C@H]23)cc1OC	2	-7	2	1	-3	0	.	.	GRK2 CP2=18;FAM quench CP2=104
O=C(Nc1ccc(F)cc1F)c1noc2c1CCC2	-1	.	-2	1	-11	59*	13	102
O=C(N/N=C/c1c(O)ccc2ccccc12)Nc1ccccc1	.	.	10	2	3	43*	-2	99
NC(=O)C1CCN(CC(=O)N2c3ccccc3CCc3ccccc32)CC1	-1	10	24	-1	-4	32	-1	98
CCCNC(=O)C1(C)CCCN(Cc2ccccc2Cl)C1 (configuration not stated)	.	-6	.	.	.	.	.	.
O=C1CCCC(O)=C1N=Nc1cccc(C(=O)O)c1	-2	-4	3	-1	-4	83*	4	98
O=C(/C=C/c1ccc(F)cc1)OCC(=O)c1ccc[nH]1	.	-22	27	0	7	0	.	.
CCN1/C(=C/c2ccc3cc(C)ccc3[n+]2CC)Sc2cc(C)ccc21	-88	-117	-74	.	.	.	.	.
N[C@H]1CONC1=O	.	.	.	2	.	4	-1	101
C=CCc1c(C)nc(-c2ccccc2)nc1Nc1ccc(O)cc1	-4	.	12	13	0	100*	.	.	GRK2 CP2=-7;FAM quench CP2=100
O=c1[nH]n(-c2ccc(F)cc2)c2ncccc12	.	.	-5	-1	0	53*	1	104
COc1cccc(-c2cnc(C(O)c3ccc(C)cc3C)[nH]2)c1 (configuration not stated)	.	3	.	.	.	.	.	.
COC(=O)c1ccc(CS(=O)(=O)c2ccccc2C)o1	.	.	-6	-2	2	4	.	.	GRK2 CP2=-2;FAM quench CP2=101
CCn1c(SCC(=O)N2CCCC2)nnc1-c1ccco1	13	.	-3	2	-10	47*	3	95
COc1ccc(/C=C2\CCc3c2nc2ccccc2c3C(=O)O)cc1OC	-1	8	-8	3	10	1	17	100
O=C(CCCc1c[nH]c2ccccc12)NCc1ccccc1F	25	.	13	-1	-2	1	.	.
O=C(CNC(=O)c1ccccc1)N/N=C/c1ccccc1Cl	0	-3	21	0	-2	47*	-1	97
COc1ccc(NC(=O)c2cc(-c3cccnc3)nc3ccc(C)cc23)cc1OC	.	.	10	.	32	.	.	.
O=C(NCCc1ccccn1)c1ccc(OC2CCN(Cc3ccccn3)CC2)cc1	0	.	-7	0	-15	3	.	.
CSc1ccc(C2c3[nH]c4ccccc4c3CCN2C(=O)c2cc(C)n(C)n2)cc1 (configuration not stated)	44	.	.	3	.	1	.	.
CN(C)CCCN(C(=O)c1ccc2c(c1)OCCO2)c1nc2cc3c(cc2s1)OCO3	1	7	45	1	2	0	.	.
COc1ccc(CC(=O)Nc2cccc(C(=O)Nc3cccc(C)c3)c2)cc1	-14	.	.	-1	.	2	.	.
CC(=O)c1cccc(NC(=O)c2c(C)nn(-c3ccccc3)c2Cl)c1	11	.	5	-1	0	0	2	84
COc1ccccc1N(CC(=O)NCc1ccco1)S(=O)(=O)c1ccc(C)cc1	-20	.	-5	0	3	46*	23	99
COCCn1c(SCC(=O)Nc2cccc(C)c2)nnc1C(C)C	.	10	-5	-2	0	41*	.	.	GRK2 CP2=5;FAM quench CP2=100
SMILES	Lipid droplet	TAG inh	Arr AP2 block	NTR1 agonist	B2AR ag	GRK2 aptamer HTS	GRK2 CP1	Aptamer quench SP	others
Cc1ccc(S(=O)(=O)N2CCC(C(=O)N3CCC[C@H]3C(=O)NCC(C)C)CC2)cc1	-1	.	34	2	-2	0	.	.
Cc1ccc(-n2nc(C)c(C(=O)Nc3cccc(C(=O)NC4CC4)c3)n2)c(C)c1	.	8	12	2	0	0	-1	103
O=C(CN1CCN(Cc2ccccc2F)C1=O)NCCc1ccc(Cl)cc1	.	-18	5	-1	-1	2	.	.
O=C(CSc1cn(CCNC(=O)c2cccs2)c2ccccc12)NCC1CCCO1 (configuration not stated)	25	5	-3	1	13	0	.	.	GRK2 CP2=-1;FAM quench CP2=101
Cc1cc(NC(=O)CSc2nc(-c3cccs3)cc(C(F)(F)F)n2)no1	14	.	7	4	-4	45*	1	92
O=C(Nc1ccc(Cl)c(Cl)c1)N1N=CCC1c1ccccc1 (configuration not stated)	-6	.	32	7	-7	.	.	.
Fc1ccc(CSc2ccc(-c3ccc4c(c3)OCO4)nn2)cc1	11	.	7	0	5	49*	.	.	GRK2 CP2=13;FAM quench CP2=99
CCc1nnc(NS(=O)(=O)c2ccc(NC(=O)COc3ccc4ccccc4c3)cc2)s1	6	-8	-5	0	-1	51*	3	98
CN(CC(=O)Nc1cccc(F)c1)C(=O)CCc1nc2sc3c(c2c(=O)[nH]1)CCCC3	.	-5	-2	-1	2	11	1	98
C#CCn1c(=NC(=O)c2ccc(Cl)s2)sc2cccc(OC)c21	-4	9	1	9	12	76*	2	99
O=C(COC(=O)c1ccc(S(=O)(=O)N2CCCC2)cc1)NCc1ccco1	10	1	10	0	0	7	.	.
O=c1c2cc([N+](=O)[O-])ccc2nc2n1CCCC2	.	.	5	0	15	64*	1	99
COC(=O)c1ccc(COC(=O)C2CCN(S(=O)(=O)c3ccc(C)c(C)c3)CC2)o1	.	6	3	-1	-5	0	.	.
